Calls of active or inactive are those of the source. The rule behind the calls is not given here.
How the values were obtained:
[1] = target: 4-aminobutyrate aminotransferase, mitochondrial (Sus scrofa, UniProt P80147); experiment: Reversible inhibition of pig brain GABA-AT using GABA as substrate
Outline: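 Pig brain GABA-AT, purified in-house, mixed with excess SSADH (from GABase), then inhibitor at several concentrations added in assay buffer: 87 mM potassium pyrophosphate pH 8.6, 6 mM GABA, 5 mM α-ketoglutarate, 1.25 mM NADP+, 3.3 mM β-mercaptoethanol. Rate read directly without preincubation as NADPH absorbance at 340 nm. IC50 from concentration-response fit; Ki via Cheng-Prusoff.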

[2] = target: 4-aminobutyrate aminotransferase, mitochondrial (Sus scrofa) (UniProt P80147); experiment: Reversible inhibition of pig brain GABA-AT using GABA as substrate at 23 mM
Sequence of 4-aminobutyrate aminotransferase, mitochondrial (Sus scrofa) (P80147 whole entry): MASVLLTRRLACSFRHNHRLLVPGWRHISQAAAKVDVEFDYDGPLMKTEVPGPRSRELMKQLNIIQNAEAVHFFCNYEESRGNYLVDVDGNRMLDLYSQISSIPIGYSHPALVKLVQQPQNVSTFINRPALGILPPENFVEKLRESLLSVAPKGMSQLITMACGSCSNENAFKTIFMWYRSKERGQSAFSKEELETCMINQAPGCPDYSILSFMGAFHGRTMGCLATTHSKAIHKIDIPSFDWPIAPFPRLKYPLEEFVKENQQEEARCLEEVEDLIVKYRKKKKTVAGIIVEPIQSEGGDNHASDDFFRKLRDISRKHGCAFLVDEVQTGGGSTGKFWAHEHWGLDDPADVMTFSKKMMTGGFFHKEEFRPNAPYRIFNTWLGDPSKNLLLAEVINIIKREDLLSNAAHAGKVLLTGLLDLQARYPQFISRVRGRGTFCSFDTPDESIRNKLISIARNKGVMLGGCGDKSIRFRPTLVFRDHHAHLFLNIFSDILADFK

[3] = target: 4-aminobutyrate aminotransferase, mitochondrial (Sus scrofa) (UniProt P80147); experiment: Time dependent inhibition of pig brain GABA-AT using GABA as substrate at 5 mM up to 150 mins
Outline: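 Pig brain GABA-AT in 100 mM potassium phosphate pH 7.0 preincubated at 25 °C with β-mercaptoethanol, α-ketoglutarate and compound (5 mM final); aliquots taken at time points into assay solution (GABA, α-ketoglutarate, NADP+, pH 8.6) with excess SSADH; remaining activity from 340 nm NADPH absorbance rate.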

[4] = target: 4-aminobutyrate aminotransferase, mitochondrial (Sus scrofa) (UniProt P80147); experiment: Activity at pig brain GABA-AT assessed as glutamate production at 3 mM preincubated for 20 mins relative to GABA
Outline: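 GABA-AT purified from pig brain; substrate tested as turnover substrate in 100 mM potassium pyrophosphate pH 8.6 with α-ketoglutarate; glutamate formed detected by glutamate oxidase/horseradish peroxidase/Amplex Red fluorescence (ex 530, em 590 nm); scaled to glutamate standard curve (0–10 µM); highest rates, between 15 and 25 min, used.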

Sequence of 4-aminobutyrate aminotransferase, mitochondrial (P80147 whole entry): as above

Ki [1] [µM]	Compound	inhibition [2]	inhibition [3]	Activity [4] [%]
40	N[C@@H]1C=C[C@H](C(=O)O)C1			
	C[C@@H](F)[C@H](N)CCC(=O)O	inactive	inactive	0.02
	C[C@@H](F)[C@@H](N)CCC(=O)O	inactive	inactive	0.32
	C[C@H](F)[C@@H](N)CCC(=O)O	inactive	inactive	0.11
